The values below come from ChEMBL document CHEMBL1139509, “Design, synthesis, and antipicornavirus activity of 1-[5-(4-arylphenoxy)alkyl]-3-pyridin-4-ylimidazolidin-2-one derivatives” (J Med Chem, 2005).

The nature of series [1]: In vitro inhibitory concentration against Coxsackievirus B4. Format: functional, Viruses. In outline:
(§1)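 CPE-inhibition (neutralization) assay on RD cells seeded at 3 × 10⁵ cells/mL in DMEM/10% FBS and grown 24-30 h to about 90% confluency. Virus (100 TCID50) was mixed with graded compound concentrations and adsorbed 1 h at 37 °C. Cells were overlaid with DMEM, 5% FBS and 2% DMSO, incubated 64 h at 37 °C, then glutaraldehyde-fixed and crystal violet-stained, with A570 read-out. IC50 is 50% CPE reduction versus virus control. Triplicate, at least twice.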

For series [2], the system named is Enterovirus. Put plainly: In vitro inhibitory concentration against human enterovirus EV71. It is filed as functional, organism-based, Viruses. In outline: as §1
Series [3] is described as follows: In vitro inhibitory concentration against Echovirus 6. It is filed as functional, Viruses.
For another series, the system named is Human rhinovirus sp. As to the kind of experiment: In vitro inhibitory concentration against Rhinovirus 1B. It is filed as functional, organism-based, Viruses.
Series [4] deals with Coxsackievirus. As to the kind of experiment: Inhibitory concentration against Coxsackievirus B2. It is filed as functional, organism-based, Viruses. In a few lines:
as §1

Series [5] relates to Coxsackievirus. Put plainly: Inhibitory concentration against Coxsackievirus A24. Format: functional, organism-based, Viruses. In outline: as §1
For series [6], the system named is Coxsackievirus. Put plainly: Inhibitory concentration against Coxsackievirus B1. It is filed as functional, organism-based, Viruses. In a few lines:
as §1

The nature of series [7]: Inhibitory concentration against Echovirus 29. Format: functional, Viruses. In a few lines: as §1
The subject of series [8] is Enterovirus. As to the kind of experiment: Inhibitory concentration against human enterovirus EV68. It is filed as functional, organism-based, Viruses.
The next series relates to rhinovirus A2. Put plainly: Inhibitory concentration against Human rhinovirus 2. Format: functional, organism-based, human rhinovirus type 2. The following applies: Rhinovirus A. In outline:
as §1

Series [9] has as its system Enterovirus. As to the kind of experiment: Inhibitory concentration against human enterovirus EV71 (BrCr) genotype A. Format: functional, organism-based, Viruses. In outline: as §1
Series [10] has as its system Coxsackievirus. Put plainly: Inhibitory concentration against Coxsackievirus B6. It is filed as functional, organism-based, Viruses. In outline: as §1
Series [11] concerns Enterovirus. Put plainly: In vitro inhibitory concentration against human enterovirus EV71-2231 strain. It is filed as functional, organism-based, Enterovirus A71. In a few lines:
as §1

The subject of series [12] is Coxsackievirus. Put plainly: Inhibitory concentration against Coxsackievirus B5. Format: functional, organism-based, Viruses. In a few lines:
as §1

In series [13] the test system is Enterovirus. As to the kind of experiment: In vitro inhibitory concentration against human enterovirus EV71-4643 strain. It is filed as functional, organism-based, Enterovirus A71. In a few lines: as §1
Series [14] can be described thus: Inhibitory concentration against Human rhinovirus 14. Format: functional, human rhinovirus type 14. In outline: as §1
Series [15] has as its system Coxsackievirus. As to the kind of experiment: Inhibitory concentration against Coxsackievirus A16. Format: functional, organism-based, Viruses. In outline: as §1
Series [16] has as its system Enterovirus. Put plainly: Inhibitory concentration against human enterovirus EV71 (2231) genotype C. Format: functional, organism-based, Viruses. In a few lines: as §1
Series [17] in a line: Cytotoxicity against human rhabdomyosarcoma cells. Format: cell-based. In a few lines: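 RD (rhabdomyosarcoma) cells were exposed to test compounds at various concentrations for 96 h at 37 °C. Viable cells were counted by trypan blue staining. CC50 is the concentration that reduces viability to 50% of the untreated control culture. Triplicate, run at least twice.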
Series [18] deals with Coxsackievirus. Put plainly: Inhibitory concentration against Coxsackievirus A10. Format: functional, organism-based, Viruses. In outline:
as §1

Series [19] deals with Enterovirus. Put plainly: Inhibitory concentration against human enterovirus EV71 (2086) genotype C. Format: functional, organism-based, Viruses. In outline:
as §1

The subject of series [20] is Enterovirus. Put plainly: Inhibitory concentration against human enterovirus EV71 (1743) genotype B. It is filed as functional, organism-based, Viruses. In a few lines: as §1
The subject of series [21] is Enterovirus. As to the kind of experiment: Inhibitory concentration against Human Enterovirus 71. Format: functional, organism-based, Viruses. In a few lines: as §1
Series [22] concerns Coxsackievirus. Put plainly: Inhibitory concentration against Coxsackievirus B3. It is filed as functional, organism-based, Viruses. In outline:
as §1

Series [23] is described as follows: Inhibitory concentration against Echovirus 9. It is filed as functional, Viruses. In a few lines:
as §1

In series [24] the test system is Enterovirus. Put plainly: Inhibitory concentration against human enterovirus EV71 (4643) genotype C. It is filed as functional, organism-based, Viruses. In a few lines: as §1
For series [25], the system named is Coxsackievirus. Put plainly: Inhibitory concentration against Coxsackievirus A9. Format: functional, organism-based, Viruses. In a few lines:
as §1

Each structure is given as a SMILES string. pIC50: −log10 of the molar value.

`N#Cc1ccc2c(c1)CCC(c1ccc(Cl)cc1)O2` (stereo not drawn): the values for the pIC50 (in [1]; in the series with Enterovirus [2]; in [3]) were 6.49, 6.35 and 6.32, respectively.

With `c1ccc(C2COc3ccc(C4=NCCO4)cc3C2)cc1` (stereo not drawn), the pIC50 with Enterovirus [2] was 5.34; in the series on Human rhinovirus sp. it was 6.00.

Turning to `O=C1N(CCCCCOc2ccc(-c3ccc(Cl)cc3)cc2)CCN1c1ccncc1`, the pIC50 was less than 4.90 with Coxsackievirus [4]; 5.89 in the series on Coxsackievirus [5]; less than 4.90 in the series with Coxsackievirus [6]; 6.41 in series [7]; less than 4.90 in the series with Enterovirus [8]; less than 4.90 with rhinovirus A2. In addition, the pIC50 in the series on Enterovirus [9] was 6.89; in the series with Coxsackievirus [10] it was less than 4.90; in the series on Enterovirus [11] it was 7.12; in the series on Coxsackievirus [12], 5.94; in the series with Enterovirus [13] it was 7.42; in [14] it was less than 4.90. For the same molecule, the pIC50 with Coxsackievirus [15] was less than 4.90; in the series with Enterovirus [16] it was 7.12; with Coxsackievirus [18], less than 4.90; with Enterovirus [19] it was 7.37; in the series on Enterovirus [20] it was 7.04; with Enterovirus [21] it was 7.42. Moreover, the pIC50 is less than 4.90 with Coxsackievirus [22], 5.88 in series [23], 7.42 in the series on Enterovirus [24] and 7.15 with Coxsackievirus [25]. In series [17], this molecule returned a CC50 of 6250 nM.
